Reference: ChEMBL document CHEMBL3865784 (Eur J Med Chem, 2016)

Assays:
[1] = Selectivity index, ratio of IC50 for NQO1-deficient human PBMC to IC50 for human MDA-MB-435 cells overexpressing NQO1
In short: (§1)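 Selectivity index is IC50 in the normal cells divided by IC50 in the cancer line. Normal cells: V79 and L929 in DMEM, PBMC in RPMI with phytohaemagglutinin. Cancer lines in RPMI with 10% FBS, seeded at 0.1 × 10^6 (HL-60) or 0.7 × 10^5 cells/well (solid tumors). Absorbance 550 nm; nonlinear regression.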

L929 [2] = test: Selectivity index, ratio of IC50 for NQO1-deficient mouse L929 cells to IC50 for human MDA-MB-435 cells overexpressing NQO1; in short: as §1
[3] = Cytotoxicity against NQO1-deficient chinese hamster V79 cells assessed as reduction in cell viability after 72 hrs by MTT assay; assay type: toxicity, cell-based, Cricetulus griseus; conditions: v79
V79 [4] = test: Selectivity index, ratio of IC50 for NQO1-deficient chinese hamster V79 cells to IC50 for human PC3 cells overexpressing NQO1; in short: as §1
L929 [5] = test: Selectivity index, ratio of IC50 for NQO1-deficient mouse L929 cells to IC50 for human OVCAR8 cells overexpressing NQO1; in short: as §1
[6] = Cytotoxicity against human PC3 cells overexpressing NQO1 assessed as reduction in cell viability after 72 hrs by MTT assay; assay type: functional, cell-based; conditions: PC-3, 72 h
[7] = Cytotoxicity against human MDA-MB-435 cells overexpressing NQO1 assessed as reduction in cell viability after 72 hrs by MTT assay; assay type: functional, cell-based; conditions: MDA-MB-435, 72 h
In short: (§2)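 Cancer lines from NCI, grown in RPMI 1640 with 10% FBS, 2 mM L-glutamine, penicillin/streptomycin, 37 °C, 5% CO2; seeded 0.1 × 10^6 cells/well (HL-60) or 0.7 × 10^5 cells/well (solid tumours). Compounds in DMSO, final 0.1% v/v; DMSO vehicle as negative control.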

PC-3 = test: Selectivity index, ratio of IC50 for NQO1-deficient human PBMC to IC50 for human PC3 cells overexpressing NQO1; in short: as §1
L929 [8] = test: Selectivity index, ratio of IC50 for NQO1-deficient mouse L929 cells to IC50 for human SF295 cells overexpressing NQO1; in short: as §1
HCT-116 [9] = test: Selectivity index, ratio of IC50 for NQO1-deficient mouse L929 cells to IC50 for human HCT116 cells expressing NQO1
In short: as §1, with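 “line. All IC50s come from 72 h MTT assays.” for “line.”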

[10] = Cytotoxicity against human OVCAR8 cells overexpressing NQO1 assessed as reduction in cell viability after 72 hrs by MTT assay; assay type: functional, cell-based; conditions: OVCAR-8, 72 h; in short: as §2
OVCAR-8 [11] = test: Selectivity index, ratio of IC50 for NQO1-deficient chinese hamster V79 cells to IC50 for human OVCAR8 cells overexpressing NQO1
In short: as §1, with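 “line. All IC50s come from 72 h MTT assays.” for “line.”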

HCT-116 [12] = test: Selectivity index, ratio of IC50 for NQO1-deficient human PBMC to IC50 for human HCT116 cells expressing NQO1
In short: as §1, with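 “line. All IC50s come from 72 h MTT assays.” for “line.”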

SF-295 [13] = test: Selectivity index, ratio of IC50 for NQO1-deficient chinese hamster V79 cells to IC50 for human SF295 cells overexpressing NQO1; in short: as §1
Mus musculus = species: Mus musculus; test: Cytotoxicity against NQO1-deficient mouse L929 cells assessed as reduction in cell viability after 72 hrs by MTT assay; assay type: toxicity, cell-based; conditions: l929
V79 [14] = test: Selectivity index, ratio of IC50 for NQO1-deficient chinese hamster V79 cells to IC50 for human MDA-MB-435 cells overexpressing NQO1; in short: as §1
HCT-116 [15] = test: Selectivity index, ratio of IC50 for NQO1-deficient chinese hamster V79 cells to IC50 for human HCT116 cells expressing NQO1
In short: as §1, with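 “line. All IC50s come from 72 h MTT assays.” for “line.”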

OVCAR-8 [16] = test: Selectivity index, ratio of IC50 for NQO1-deficient human PBMC to IC50 for human OVCAR8 cells overexpressing NQO1
In short: as §1, with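 “line. All IC50s come from 72 h MTT assays.” for “line.”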

[17] = Cytotoxicity against human HCT116 cells expressing NQO1 assessed as reduction in cell viability after 72 hrs by MTT assay; assay type: functional, cell-based; conditions: HCT-116, 72 h; in short: as §2
SF-295 [18] = test: Selectivity index, ratio of IC50 for NQO1-deficient human PBMC to IC50 for human SF295 cells overexpressing NQO1; in short: as §1
L929 [19] = test: Selectivity index, ratio of IC50 for NQO1-deficient mouse L929 cells to IC50 for human PC3 cells overexpressing NQO1; in short: as §1
[20] = Cytotoxicity against NQO1-deficient human HL60 cells assessed as reduction in cell viability after 72 hrs by MTT assay; assay type: functional, cell-based; conditions: HL-60, 72 h; in short: as §2
L929 [21] = test: Selectivity index, ratio of IC50 for NQO1-deficient mouse L929 cells to IC50 for NQO1-deficient human HL60 cells; assay type: functional; in short: as §1
HL-60 [22] = test: Selectivity index, ratio of IC50 for NQO1-deficient chinese hamster V79 cells to IC50 for NQO1-deficient human HL60 cells; assay type: functional; in short: as §1
[23] = Cytotoxicity against NQO1-deficient human PBMC assessed as reduction in cell viability after 72 hrs by MTT assay; assay type: toxicity, cell-based; conditions: pbmc
[24] = Cytotoxicity against human SF295 cells overexpressing NQO1 assessed as reduction in cell viability after 72 hrs by MTT assay; assay type: functional, cell-based; conditions: SF-295, 72 h
HL-60 [25] = test: Selectivity index, ratio of IC50 for NQO1-deficient human PBMC to IC50 for NQO1-deficient human HL60 cells; in short: as §1

| SMILES | Ratio IC50 [1] | IC50 [3] [nM] | Ratio IC50 (V79 [4]) | IC50 [6] [nM] | IC50 [7] [nM] | Ratio IC50 (PC-3) | Ratio IC50 (L929 [8]) | IC50 [10] [nM] | Ratio IC50 (HCT-116 [12]) | IC50 (Mus musculus) [nM] | Ratio IC50 (HCT-116 [15]) | IC50 [17] [nM] | Ratio IC50 (SF-295 [18]) | Ratio IC50 (L929 [19]) | IC50 [20] [nM] | Ratio IC50 (L929 [21]) | Ratio IC50 (HL-60 [22]) | IC50 [23] [nM] | IC50 [24] [nM] | Ratio IC50 (HL-60 [25]) | also measured |
| --- | --- | --- | --- | --- | --- | --- | --- | --- | --- | --- | --- | --- | --- | --- | --- | --- | --- | --- | --- | --- | --- |
| CC1(C)OC2=C(C(=O)c3ccccc3C2=O)C1Nc1cccc(-c2cn(C[Se]c3ccccc3)nn2)c1 (stereo not given) | 3.7 | 3780 | 2.2 | 1710 | 880 | 1.9 | 3.1 | 680 | 2.6 | 3380 | 2.9 | 1280 | 3 | 1.9 | 1080 | 3.1 | 3.5 | 3330 | 1080 | 3 | Ratio IC50 (L929 [2]): 3.8; Ratio IC50 (L929 [5]): 4.9; Ratio IC50 (HCT-116 [9]): 2.6; Ratio IC50 (OVCAR-8 [11]): 5.5; Ratio IC50 (SF-295 [13]): 3.5; Ratio IC50 (V79 [14]): 4.2; Ratio IC50 (OVCAR-8 [16]): 4.8 |
| O=C1C=C(NCc2cn(C[Se]c3ccccc3)nn2)C(=O)c2ccccc21 |  | 3990 |  | 2080 | 3090 |  | 3.9 | 1890 | 2.7 | 3830 | 2.3 | 1720 | 4.8 |  | 1130 | 3.3 | 3.5 | 4750 | 970 | 4.2 | Ratio IC50 (HCT-116 [9]): 2.2; Ratio IC50 (SF-295 [13]): 4.1 |
| C#Cc1cccc(NC2C3=C(OC2(C)C)c2ccccc2C(=O)C3=O)c1 (stereo not given) |  | 2160 | 1.1 | 1860 | 2040 | 1.5 |  | 2530 | 1.89 | 2500 | 1.45 | 1480 |  | 1.3 | 260 | 9.6 | 8.3 | 2800 | 2590 | 10.7 | Ratio IC50 (HCT-116 [9]): 1.68 |
| [N-]=[N+]=NCC1CC2=C(O1)c1ccccc1C(=O)C2=O (stereo not given) | 4.6 | 820 | 1.6 | 510 | 390 | 3.5 | 2.7 | 350 | 2.8 | 1060 | 1.3 | 630 | 4.6 | 2 | 820 | 1.2 | 1 | 1800 | 390 |  | Ratio IC50 (L929 [2]): 2.7; Ratio IC50 (L929 [5]): 3; Ratio IC50 (OVCAR-8 [11]): 2.3; Ratio IC50 (V79 [14]): 2.1; Ratio IC50 (OVCAR-8 [16]): 5.1 |
| O=C1C(=O)c2ccccc2C2=C1CC(Cn1cc(C[Se]c3ccccc3)nn1)O2 (stereo not given) | 4.5 | 440 | 1.8 | 240 | 290 | 5.4 | 2.8 | 70 |  | 620 |  |  | 5.9 | 2.5 | 130 | 4.7 | 3.3 | 1310 | 220 | 10 | Ratio IC50 (L929 [2]): 2.1; Ratio IC50 (L929 [5]): 8.8; Ratio IC50 (OVCAR-8 [11]): 6.2; Ratio IC50 (SF-295 [13]): 2; Ratio IC50 (V79 [14]): 1.5; Ratio IC50 (OVCAR-8 [16]): 18.7 |
